Results gathered from unrelated publications.
Effect on: cell growth or viability

Compound	cell line	method	time	quantity	value
COc1ccc(-c2ccc(-c3ccc(C(=N)N)nc3)s2)cc1Cl	NCI/ADR-RES	SRB	–	GI50	2010 nM
Cn1nnc2c(C(N)=O)ncn2c1=O	HGC-27	–	–	EC50	176000 nM
COc1ccc(-c2ccc(-c3ccc(C(=N)N)nc3)s2)cc1	NCI/ADR-RES	SRB	–	GI50	1940 nM
S=C([S][Au-][P+](CCCCCC[P+]([Au-][S]C(=S)n1cccn1)(c1ccccc1)c1ccccc1)(c1ccccc1)c1ccccc1)n1cccn1	NCI/ADR-RES	SRB	–	GI50	3990 nM
C=CC(=O)N1CCN(c2cc(-c3noc([C@@]4(C)CCCc5sc(N)c(C#N)c54)n3)nc(N3CCN(C)C[C@@H]3C)c2)CC1	GP2d	–	5 days	EC50	4500 nM
CN1CCN(C(=O)[C@H](CCCN[C@@H]2C[C@H]2c2ccc(F)cc2)NC(=O)c2ccc(-n3ccnn3)cc2)CC1	NCI-H510A	resazurin	10 days	EC50	10.5 nM
COc1cccc(Oc2ccccc2NC(=O)CNC(=O)c2cccc3ccccc23)c1	NCI/ADR-RES	SRB	48 h	GI50	240 nM
C=CC(=O)N1CCN(c2nc(=O)n(-c3c(C)ccnc3C(C)C)c3nc(-c4c(O)cccc4F)c(F)cc23)[C@@H](C)C1	GP2d	–	5 days	EC50	> 10000 nM
CC1=C(O)C(=O)C=C2C1=CC=C1[C@@]2(C)CC[C@@]2(C)[C@@H]3C[C@](C)(C(=O)OCCCBr)CC[C@]3(C)CC[C@]12C	MGC-803	MTT	48 h	IC50	400 nM
O=C(O)c1ccc(CN2CCC(CN[C@@H]3C[C@H]3c3ccccc3)CC2)cc1	NCI-H510A	resazurin	10 days	EC50	109 nM
Cc1cc(C)n(C(=S)[S][Au][PH](CCCCCC[PH]([Au][S]C(=S)n2nc(C)cc2C)(c2ccccc2)c2ccccc2)(c2ccccc2)c2ccccc2)n1	NCI/ADR-RES	SRB	–	GI50	1300 nM
